Results on 14 molecules are retold here after ChEMBL document CHEMBL2146464, “Structure-activity relationship study of nitrosopyrimidines acting as antifungal agents” (Bioorg Med Chem, 2012).

Converted amounts (≈) assume the structure as drawn. The source made the active and inactive calls. The rule behind the calls is not given here.

Assay [1] has as its system Aspergillus niger. Description: Antifungal activity against Aspergillus niger ATCC 9029 by NCCLS broth microdilution method. The following applies: read-out: MIC100. The assay is classed as functional. The procedure, abridged: (§1)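 MIC by broth microdilution per NCCLS M27-A3/M38-A2 in RPMI-1640 buffered to pH 7.0 with MOPS. Twofold dilutions from 250–0.98 µg/mL, final DMSO ≤1%. Inoculum 1–5 × 10³ CFU/mL. Incubated in a moist dark chamber, 30 °C for Aspergillus and 28–30 °C for dermatophytes. Read visually when control growth allowed. Endpoint is the lowest concentration giving total inhibition of visible growth (MIC100).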
On the technique in general: In broth dilution the organism is exposed to a series of concentrations in liquid medium.

Assay [2] concerns Trichophyton mentagrophytes. Description: Antifungal activity against Trichophyton mentagrophytes ATCC 9972 by NCCLS broth microdilution method. The assay is classed as functional. The following applies: read-out: MIC100. The procedure, abridged:
as §1

In assay [3] the test system is Aspergillus flavus. Put plainly: Antifungal activity against Aspergillus flavus ATCC 9170 by NCCLS broth microdilution method. The assay is classed as functional. The settings on record: read-out: MIC100. In short, it runs like this:
as §1

Assay [4] deals with Candida tropicalis. Description: Antifungal activity against Candida tropicalis after 48 hrs by NCCLS broth microdilution method. The assay is classed as functional. The following applies: read-out: MIC100. The procedure, abridged:
(§2)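 Yeast MIC by NCCLS M27-A3 broth microdilution in RPMI-1640 buffered to pH 7.0 with MOPS. Twofold dilutions of 250–0.98 µg/mL, final DMSO ≤1%. Inoculum 1–5 × 10³ CFU/mL. Incubated at 30 °C in a moist dark chamber. Read visually at 48 h. MIC100 is the lowest concentration with no visible growth versus drug-free control.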

Assay [5] has as its system Cryptococcus neoformans. Description: Antifungal activity against Cryptococcus neoformans ATCC 32264 after 48 hrs by NCCLS broth microdilution method. The assay is classed as functional. The following applies: ATCC 32264, 48 h, read-out: MIC100. In short, it runs like this: as §2
In assay [6] the test system is Trichophyton rubrum. Put plainly: Antifungal activity against Trichophyton rubrum CCC 110 by NCCLS broth microdilution method. The format is functional. The following applies: read-out: MIC100. In short, it runs like this: as §1
The test system of assay [7] is Candida albicans. Description: Antifungal activity against Candida albicans ATCC 10231 after 48 hrs by NCCLS broth microdilution method. The format is functional. The following applies: ATCC 10231, 48 h, read-out: MIC100. The procedure, abridged:
as §2

Assay [8] deals with Aspergillus fumigatus. Description: Antifungal activity against Aspergillus fumigatus ATCC 26934 by NCCLS broth microdilution method. The format is functional. The following applies: read-out: MIC100. In short, it runs like this: as §1
For assay [9], the system named is Nannizzia gypsea. Put plainly: Antifungal activity against Microsporum gypseum CCC 115 by NCCLS broth microdilution method. The format is functional. The settings on record: read-out: MIC100. In short, it runs like this:
as §1

Assay [10] has as its system Trichophyton mentagrophytes. Description: Antifungal activity against Trichophyton mentagrophytes ATCC 9972 at 0.98 to 250 ug/mL by NCCLS broth microdilution method. The assay is classed as functional, organism-based. In short, it runs like this:
as §1

The test system of assay [11] is Candida albicans. Description: Antifungal activity against Candida albicans ATCC 10231 at 0.98 to 250 ug/mL after 48 hrs by NCCLS broth microdilution method. The assay is classed as functional, organism-based. The procedure, abridged: as §2
Assay [12] relates to Aspergillus niger. Description: Antifungal activity against Aspergillus niger ATCC 9029 at 0.98 to 250 ug/mL by NCCLS broth microdilution method. The format is functional, organism-based. In short, it runs like this:
as §1

Assay [13] has as its system Candida tropicalis. Put plainly: Antifungal activity against Candida tropicalis at 0.98 to 250 ug/mL after 48 hrs by NCCLS broth microdilution method. The assay is classed as functional, organism-based. The procedure, abridged: as §2
In assay [14] the test system is Trichophyton rubrum. Description: Antifungal activity against Trichophyton rubrum CCC 110 at 0.98 to 250 ug/mL by NCCLS broth microdilution method. The assay is classed as functional, organism-based. In short, it runs like this: as §1
For assay [15], the system named is Cryptococcus neoformans. Description: Antifungal activity against Cryptococcus neoformans ATCC 32264 at 0.98 to 250 ug/mL after 48 hrs by NCCLS broth microdilution method. The assay is classed as functional, organism-based. The procedure, abridged: as §2
In assay [16] the test system is Aspergillus flavus. Put plainly: Antifungal activity against Aspergillus flavus ATCC 9170 at 0.98 to 250 ug/mL by NCCLS broth microdilution method. The format is functional, organism-based. In short, it runs like this: as §1
Assay [17] relates to Aspergillus fumigatus. Description: Antifungal activity against Aspergillus fumigatus ATCC 26934 at 0.98 to 250 ug/mL by NCCLS broth microdilution method. The format is functional, organism-based. The procedure, abridged: as §1
Assay [18] relates to Nannizzia gypsea. Put plainly: Antifungal activity against Microsporum gypseum CCC 115 at 0.98 to 250 ug/mL by NCCLS broth microdilution method. The assay is classed as functional, organism-based. In short, it runs like this:
as §1

Take `CN(C/C=C/C#CC(C)(C)C)Cc1cccc2ccccc12` [TERBINAFINE]: the MIC in the assay with Aspergillus niger [1] amounted to 1.96 µg/mL (≈ 6.73 µM); in assay [2] it was 0.03 µg/mL (≈ 0.103 µM); in the assay with Aspergillus flavus [3], 0.98 µg/mL (≈ 3.36 µM); with Candida tropicalis [4], 1.95 µg/mL (≈ 6.69 µM); with Cryptococcus neoformans [5], 0.49 µg/mL (≈ 1.68 µM); in the assay on Trichophyton rubrum [6], 0.01 µg/mL (≈ 0.0343 µM). Besides, the MIC stood at 0.98 µg/mL (≈ 3.36 µM) with Candida albicans [7], 0.98 µg/mL (≈ 3.36 µM) with Aspergillus fumigatus [8] and 0.04 µg/mL (≈ 0.137 µM) in the assay with Nannizzia gypsea [9].

Turning to `COc1nc(N)nc(NCCOCCO)c1N=O`, the outcome (in [10]; in the assay on Candida albicans [11]; in the assay with Aspergillus niger [12]; in the assay with Candida tropicalis [13]; in the assay on Trichophyton rubrum [14]; in the assay with Cryptococcus neoformans [15]) was inactive. The outcome with Aspergillus flavus [16], with Aspergillus fumigatus [17] and in the assay on Nannizzia gypsea [18] was inactive.

As for `Nc1nc(OCC2CCCCC2)c(N=O)c(OCC2CCCCC2)n1`, the outcome (in assay [10]; in the assay on Candida albicans [11]; in the assay on Aspergillus niger [12]; in the assay with Candida tropicalis [13]; with Trichophyton rubrum [14]; in the assay with Cryptococcus neoformans [15]) was inactive. The outcome with Aspergillus flavus [16], in the assay on Aspergillus fumigatus [17] and in the assay on Nannizzia gypsea [18] was inactive.

Consider `COc1nc(N)nc(NC23CC4CC(CC(C4)C2)C3)c1N=O`, for which the outcome (in [10]; in the assay on Candida albicans [11]; with Aspergillus niger [12]; in the assay with Candida tropicalis [13]; in the assay with Trichophyton rubrum [14]; in the assay on Cryptococcus neoformans [15]) was inactive. Moreover, the result in the assay on Aspergillus flavus [16], in the assay with Aspergillus fumigatus [17] and in the assay with Nannizzia gypsea [18] was inactive.

In the case of `COc1nc(N)nc(NCCO)c1N=O`, the outcome (in assay [10]; in the assay with Candida albicans [11]; with Aspergillus niger [12]; in the assay on Candida tropicalis [13]; in the assay on Trichophyton rubrum [14]; in the assay with Cryptococcus neoformans [15]) was inactive. Also, the result in the assay with Aspergillus flavus [16], in the assay on Aspergillus fumigatus [17] and in the assay with Nannizzia gypsea [18] was inactive.

For `Nc1nc(NC(CO)C(=O)O)c(N=O)c(=O)[nH]1` (stereo unspecified), the outcome (in [10]; with Candida albicans [11]; with Aspergillus niger [12]; in the assay on Candida tropicalis [13]; in the assay on Trichophyton rubrum [14]; with Cryptococcus neoformans [15]) was inactive. Further, the result in the assay on Aspergillus flavus [16], in the assay with Aspergillus fumigatus [17] and with Nannizzia gypsea [18] was inactive.

For `CC(=O)N1CCN(c2ccc(OCC3COC(Cn4ccnc4)(c4ccc(Cl)cc4Cl)O3)cc2)CC1` (stereo unspecified) [KETOCONAZOLE], the MIC in the assay on Aspergillus niger [1] is 0.25 µg/mL (≈ 0.47 µM); in [2], 0.03 µg/mL (≈ 0.0565 µM); in the assay on Aspergillus flavus [3], 0.12 µg/mL (≈ 0.226 µM); in the assay on Candida tropicalis [4], 0.49 µg/mL (≈ 0.922 µM); in the assay with Cryptococcus neoformans [5], 0.25 µg/mL (≈ 0.47 µM); in the assay with Trichophyton rubrum [6], 0.03 µg/mL (≈ 0.0565 µM). For the same molecule, the MIC is 0.98 µg/mL (≈ 1.84 µM) in the assay with Candida albicans [7], 0.49 µg/mL (≈ 0.922 µM) in the assay on Aspergillus fumigatus [8] and 0.06 µg/mL (≈ 0.113 µM) in the assay on Nannizzia gypsea [9].

Regarding `COc1nc(N)nc(OC)c1N=O`, the outcome (in assay [10]; with Candida albicans [11]; with Aspergillus niger [12]; in the assay on Candida tropicalis [13]; in the assay with Trichophyton rubrum [14]; in the assay on Cryptococcus neoformans [15]) was inactive. The outcome in the assay with Aspergillus flavus [16], with Aspergillus fumigatus [17] and with Nannizzia gypsea [18] was inactive.

For `CCOC(=O)C(Cc1ccccc1)Nc1nc(N)nc(OC)c1N=O` (stereo unspecified), the result (in [10]; with Candida albicans [11]; in the assay on Aspergillus niger [12]; in the assay on Candida tropicalis [13]; in the assay on Trichophyton rubrum [14]; in the assay with Cryptococcus neoformans [15]) was inactive. In addition, the result in the assay on Aspergillus flavus [16], in the assay on Aspergillus fumigatus [17] and in the assay with Nannizzia gypsea [18] was inactive.

For `COc1nc(N)nc2c1NC(=O)CCN2`, the result (in assay [10]; with Candida albicans [11]; in the assay on Aspergillus niger [12]; in the assay with Candida tropicalis [13]; with Trichophyton rubrum [14]; in the assay on Cryptococcus neoformans [15]) was inactive. Besides, the result in the assay with Aspergillus flavus [16], in the assay on Aspergillus fumigatus [17] and in the assay with Nannizzia gypsea [18] was inactive.

Regarding `CCC(C)C(Nc1nc(N)[nH]c(=O)c1N=O)C(=O)O` (stereo unspecified), the result (in assay [10]; with Candida albicans [11]; in the assay on Aspergillus niger [12]; with Candida tropicalis [13]; in the assay on Trichophyton rubrum [14]; in the assay on Cryptococcus neoformans [15]) was inactive. Moreover, the outcome in the assay with Aspergillus flavus [16], with Aspergillus fumigatus [17] and in the assay with Nannizzia gypsea [18] was inactive.

In the case of `CCOC(=O)C(C)Nc1nc(N)nc(OC)c1N=O` (stereo unspecified), the result (in assay [10]; with Candida albicans [11]; with Aspergillus niger [12]; in the assay on Candida tropicalis [13]; in the assay on Trichophyton rubrum [14]; with Cryptococcus neoformans [15]) was inactive. For the same molecule, the outcome with Aspergillus flavus [16], in the assay on Aspergillus fumigatus [17] and in the assay on Nannizzia gypsea [18] was inactive.

Consider `Nc1nc(NC23CC4CC(CC(C4)C2)C3)c(N=O)c(=O)[nH]1`, for which the outcome (in assay [10]; with Candida albicans [11]; in the assay with Aspergillus niger [12]; with Candida tropicalis [13]; with Trichophyton rubrum [14]; in the assay with Cryptococcus neoformans [15]) was inactive. Further, the result with Aspergillus flavus [16], with Aspergillus fumigatus [17] and with Nannizzia gypsea [18] was inactive.

For `Nc1nc(NC2CCCCC2)c(N=O)c(N2CCCCCCCC2)n1`, the result (in assay [10]; in the assay on Candida albicans [11]; in the assay on Aspergillus niger [12]; with Candida tropicalis [13]; in the assay with Trichophyton rubrum [14]; with Cryptococcus neoformans [15]) was inactive. For the same molecule, the outcome in the assay on Aspergillus flavus [16], in the assay on Aspergillus fumigatus [17] and with Nannizzia gypsea [18] was inactive.
